Shown are actives, neighbours in structure and some others; about 3% of the full set was active somewhere.
T cruzi repl – T. cruzi replication inhibition | actives 1.4% (n = 300,000) | AID 1885 | T. cruzi beta-gal in NIH3T3, luminescence, 90 h | inhibition, % (no concentration beside the values);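 active means mean inhibition across valid replicates above about 55%, limit read from the data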;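 further: signal also drops with host cell toxicity which is not excluded here; 0% = plate median of DMSO wells and 100% = zero luminescence signal; higher percent means less beta-gal luminescence so fewer parasites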
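Assay system: NIH/3T3 fibroblasts plus reporter T. cruzi. Amount: NIH/3T3 cells, 5,000 per well. Buffer or medium: DMEM, 2% fetal bovine serum. Doses: compound pinned at 50 nL/well, DMSO. Schedule: ≥90 h infection period, 3 h prior cell attachment. Signal: luminescent β-galactosidase signal after 60 min lysis. Read-out: parasite load inhibition, %.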
PfHsp90 set2 – inhibits growth of yeast expressing Plasmodium falciparum Hsp90 | inhibition, % at 9.4 µM | AID 504621 | actives 0.32% (n = 310,000) | S. cerevisiae expressing PfHsp90, BacTiter-Glo ATP, 48 h; yeast lacking PDR1 and PDR3 efflux regulators;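 active means every replicate shows inhibition above about 80%, whatever the replicate mean, limit read from the data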;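 further: 0% = DMSO neutral controls and 100% = 20 µM radicicol positive controls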
PvdQ acylase – blocks Pseudomonas aeruginosa PvdQ acylase activity | purified PvdQ acylase, fluorescence plate reader | inhibition, % at 10 µM | actives 0.063% (n = 340,000) | AID 488965; in the data active means inhibition above about 30%, passing the limit was not always enough;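 further: 0% = vehicle neutral wells and 100% = reference inhibitor wells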
N-glyco inh – blocks N-linked glycosylation in D54 reporter cells. D54 ERlucT glycosylation luciferase reporter, 24 h; percent of 100 nM tunicamycin response. reporter increase, % at 12.5 µM. AID 588692. actives 0.23% (n = 360,000);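 active means mean luciferase reporter signal, scaled so untreated is 0 and the glycosylation-blocking control 100, at or above a set limit in every replicate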;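 further: luciferase carries N-glycosylation sites so blocking glycosylation raises the light; 0% = median of neutral control wells and 100% = median of 100 nM tunicamycin wells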
CaV13 FRET inh – Disruptors of the CACNA1D IQ motif to Ca2+-dependent inactivation inhibitor domain association, primary screening, Förster resonance energy transfer in intact living …. actives 0.098% (n = 340,000). HEK cells, CFP/YFP FRET ICDI-IQ, plate reader, 10 min; percent FRET-ratio fall versus neutral wells. inhibition, % at 12.3 µM;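 active means mean replicate inhibition of at least 30% and at least 1% of replicates passing that level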;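 further: 0% = median of the neutral control wells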
HSF1 activator – increases HSF-1 driven luciferase reporter signal | activation, % at 9 µM | NIH3T3-HGL HSF-1 luciferase reporter, MG132, 8 h; 100% = twice DMSO control signal | AID 504408 | actives 1.7% (n = 300,000);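 active means mean replicate activation of at least 50% with a set share of replicates each reaching 50%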;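 further: 0% = median of the neutral control wells and 100% = twice that signal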
* = called active by the depositor; / = not tested or not shown.

SMILES	T cruzi repl	PfHsp90 set2	PvdQ acylase	N-glyco inh	CaV13 FRET inh	HSF1 activator
COc1cc(OC)cc(C(=O)NCC2CCN(C(=O)C(=O)c3cccs3)CC2)c1	/	/	/	/	-9	/
Cc1ccc(OCC(=O)N/N=C/c2ccco2)cc1	-6	13	1	0	-7	-9
O=c1oc2ccccc2cc1-c1nc(-c2ccccc2)no1	-13	16	-16	-2	/	63*
CCn1c(N)c(C(=O)NCc2cccnc2)sc1=S	-6	8	-11	1	-6	-7
COc1cc(NC(=O)CC(C)S(=O)(=O)c2ccc3c(c2)NC(=O)CO3)cc(OC)c1OC (stereo not given)	6	-1	2	1	-3	55*
COc1ccc(-c2cc(C#N)nc(N3CCNCC3)n2)cc1	57*	10	-14	-2	-7	2
CCOC(=O)C1=CCN(S(=O)(=O)c2ccc(Cl)cc2)C1c1ccc(C)cc1 (stereo not given)	/	/	/	-2	-6	/
CN(c1ccccc1)c1ccc(/C=N/N2CCOCC2)cc1	-8	19	4	-14	-7	61*
COCc1[nH]nc2c1C(c1ccc(Br)cc1)N(c1ccc(OC)cc1)C2=O (stereo not given)	/	/	/	/	-4	/
CCOC(=O)CNC(=O)Cn1cnc2c(nnn2-c2ccc(F)cc2)c1=O	-14	/	-14	-1	-9	-8
C[C@@H]1CCCCO[C@@H](CN(C)C(=O)CCC(F)(F)F)[C@@H](C)CN([C@H](C)CO)C(=O)c2cc(N(C)C)ccc2O1	/	/	/	2	-6	/
COc1cc(NC(=O)[C@@H](Cc2ccccc2)NC(=O)[C@H]2O[C@@H](n3ccc(=O)[nH]c3=O)[C@H](O)[C@@H]2O)cc(OC)c1OC	/	/	/	/	-2	/
CCCCCCN1CCN(C2CN(Cc3cn(Cc4ccc(C(F)(F)F)cc4)nn3)S(=O)(=O)C2)CC1 (stereo not given)	/	/	/	/	-4	/
COc1ccc(C(=O)N/N=C/C(Br)=C/c2ccccc2)cc1	-1	19	0	2	-4	148*
O=C(/C=C/Nc1ccc([N+](=O)[O-])cc1Br)c1cccc2ccccc12	18	-2	7	-3	-19	51*
CCOC(=O)/C=C/C(=O)N1CCc2ccccc21	-8	23	22	-2	-7	84*
CC(C)(C)CNC(=O)C1(C)CCN1C(=O)c1ccccc1CCc1ccccc1 (stereo not given)	/	/	/	-2	-5	/
COc1ccc(NC(=O)C(c2ccc(C(F)(F)F)cc2)n2c(=O)c(-c3cc4ccccc4[nH]3)nc3ccccc32)cc1 (stereo not given)	/	/	/	/	-48	/
CC1CCN(c2c([N+](=O)[O-])nn(-c3ccc4c(c3)OCCO4)[n+]2[O-])CC1	62*	/	-5	-4	-6	-33
O=C(CCC1CCCN(Cc2ccc3c(c2)OCCO3)C1)NCc1ccccc1F (stereo not given)	49	38	-6	-1	-6	16
c1ccc(-c2noc(COc3ccc4c(c3)OCO4)n2)cc1	5	8	-24	0	/	55*
NS(=O)(=O)c1ccc(N=Nc2c(O)ccc3ccccc23)cc1	4	-5	-21	17	-21	-5
Cc1cc(CN2CCCC(CNC(=O)c3ccc(F)cc3)C2)cc(C)c1O (stereo not given)	48	21	9	2	0	24
C(=NN1CCCCCC1)c1ccccc1	/	14	-12	-3	-6	/
COc1cc(/C=C2/C(=O)N(C)C(=S)N2C)ccc1OCc1cccc(F)c1	-12	18	-4	34*	-4	-1
SMILES	T cruzi repl	PfHsp90 set2	PvdQ acylase	N-glyco inh	CaV13 FRET inh	HSF1 activator
Cc1ccc(NC(=O)c2cnc3ccccc3n2)cc1C	-9	0	-6	-5	-5	62*
CCCNC(=O)C1(C)CCCN(C(=O)COc2ccc(C(C)(C)C)cc2)C1 (stereo not given)	/	/	/	0	-5	/
CC(=O)c1ccc(OCC(O)CN2CCN(CCN3C(=O)c4cccc5cccc(c45)C3=O)CC2)cc1 (stereo not given)	9	7	-9	56*	-4	23
C=C1SC(=Nc2c(C)cccc2Cl)N(C(=O)c2sc3ccccc3c2Cl)C12CCCCC2	34	-15	-11	-4	-15	9
CC(=O)N/C(N)=N/c1nc2cc(C)ccc2o1	-7	-19	-13	-6	8	45
O=C(NCCCCc1ccccc1)c1ccc(Br)cc1	5	112*	-14	0	-19	26
Cc1ccc(C(=O)c2sc3nsc(C)c3c2N)cc1	-7	/	-7	-15	-5	61*
COC(=O)[C@]12C[C@H](CC(=O)N3CCCCC3)C(=O)N(Cc3ccccc3)C1=C[C@H](C1CCCC1)O[C@@H]2C	/	/	/	/	-9	/
CN1CCN(c2ccccc2NC(=O)c2ccc(-c3ccc(Br)cc3)o2)CC1	65*	13	-16	8	/	2
C[C@H](CO)N1C[C@H](C)[C@@H](CN(C)C(=O)Nc2ccccc2F)OCc2cnnn2CCCC1=O	/	/	/	0	-6	/
O=c1c2c3c(sc2[nH]c(=S)n1Cc1ccco1)CCC3	-27	-15	-1	5	-5	94*
Oc1cc(O)cc(C=Cc2ccc(O)c(O)c2)c1	/	/	/	/	-11	/
CCN(CC)CCSc1nc2ccccc2c(=S)n1-c1ccccc1	64*	/	/	/	3	-2
CC(C)[C@H](NC(N)=O)C(=O)NNC(=O)COc1cccc(C(F)(F)F)c1	0	-10	-16	3	-4	142*
COc1ccc2sc(-c3ccccc3OC)c(-c3ccc(O)cc3)c2c1	/	107*	-12	-3	-8	/
COc1cc(C(=O)NCCc2ccc(F)cc2)ccc1OCC(=O)N1CCOCC1	22	-48	-4	0	/	54*
O=C1Nc2ccccc2C1=Nc1ccc2[nH]c3ccccc3c2c1	/	4	11	2	-2	/
Cc1cc(/C=C2\Sc3ccccc3N2C)cc(C)[n+]1CC1CCCO1 (stereo not given)	/	-40	-3	38*	-4	/
COc1ccc(Cn2c(SCc3ccc(C)cc3)nc3cc(OC)c(OC)cc3c2=N)cc1Cl	43	41	6	-26	-4	-37
O=C(c1cccn(Cc2ccc(Cl)c(Cl)c2)c1=O)N1CCOCC1	7	/	-10	1	-4	8
CCc1ccc(N/C(SCc2cccc(F)c2)=C(/C#N)C(=O)NCc2ccco2)cc1	57*	-5	7	-5	-5	29
NC(=O)c1ncn([C@@H]2O[C@H](C(=O)N3CCN(Cc4ccccn4)CC3)[C@@H](O)[C@H]2O)n1	/	/	/	/	-4	/
COc1ccc(CNC(=O)Oc2ccccc2)cc1Cl	-1	42	-18	2	-2	94*
CCS(=O)(=O)c1ccc(OC)c(N=Nc2ccc(O)c3ncccc23)c1	18	-42	-2	5	11	-8
CCS(=O)(=O)N1CCC2(CC1)OCCN2S(=O)(=O)c1ccccc1	/	/	/	0	-15	/
CC(C)NC(=O)C1Cc2c(-c3ccc(Cl)cc3)ccnc2O1 (stereo not given)	/	/	/	-1	-5	/
CCOC(=O)c1cn(-c2c(Cl)cccc2Cl)c2cc(Cl)c([N+](=O)[O-])cc2c1=O	1	28	9	2	-5	104*

Bioassay records deposited in PubChem by Broad Institute.
